Test results reported in ChEMBL document CHEMBL1150392, “Synthesis and activity on rat aorta rings and rat pancreatic beta-cells of ring-opened analogues of benzopyran-type potassium channel activators” (Bioorg Med Chem, 2008).
pIC50: −log10 of the molar value.

Legend:
Rattus norvegicus [1] = organism: Rattus norvegicus; test: Activation of ATP-sensitive potassium channel in Wistar rat pancreatic beta islets assessed as glucose-induced residual insulin secretion at 10 uM relative to control
Rattus norvegicus [2] = organism: Rattus norvegicus; test: Activation of ATP-sensitive potassium channel in Wistar rat pancreatic beta islets assessed as glucose-induced residual insulin secretion at 50 uM relative to control
Rattus norvegicus [3] = organism: Rattus norvegicus; test: Activation of ATP-sensitive potassium channel in potassium-depolarized Wistar rat aortic rings assessed as myorelaxant activity against KCl-induced contraction; type: tissue-based; conditions: Aorta
Method in brief: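 Aorta rings were taken from fed Wistar rats (180–220 g) and contracted with KCl 30 mM. Dose–response curves were run against the plateau phase.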

Aorta = test: Ratio of IC50 for inhibition of glucose-induced insulin secretion in Wistar rat pancreatic beta islets to ED50 for myorelaxant activity in Wistar rat aortic rings; type: functional
[4] = Activation of ATP-sensitive potassium channel in Wistar rat pancreatic beta islets assessed as inhibition of glucose-induced insulin secretion

Row | SMILES | Activity (Rattus norvegicus [1]) | Activity (Rattus norvegicus [2]) | ED50 (Rattus norvegicus [3]) | Ratio (Aorta) | pIC50 [4]
1 | CC1=Nc2ccc(Cl)cc2S(=O)(=O)N1 [DIAZOXIDE] | 71.7% | 27.9% | 23.8 µM | 1 | 4.71
2 | COc1ccccc1CNC(=O)c1ccc([N+](=O)[O-])cc1 | – | 86.6% | > 30 µM | – | –
3 | COc1ccccc1CNC(=O)NS(=O)(=O)c1ccc(Cl)cc1 | – | 113% | > 30 µM | – | –
4 | CC1(C)Oc2ccc(C#N)cc2C(N2CCCC2=O)C1O (configuration not stated) [CROMAKALIM] | 94.7% | 77.2% | 0.13 µM | >769 | –
5 | CC(N/C(=N\C#N)Nc1ccncc1)C(C)(C)C (configuration not stated) | 96% | – | 0.35 µM | – | –
6 | COc1ccccc1CNC(=O)c1cccs1 | – | 83.3% | > 30 µM | – | –
